Data from ChEMBL document CHEMBL1649143, “In vitro activities of fluconazole and voriconazole against clinical isolates of Candida spp. determined by disk diffusion testing in Turin, Italy” (2009).
≈ marks a conversion by molar mass, not a printed value.

Experiments:
Kluyveromyces marxianus [1] = assay: Antifungal activity against Candida kefyr assessed as percent susceptible isolates at 25 ug/disc by CLSI M44-A disk diffusion method; assay type: functional
Summary of the method: (§1)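 Agar disk diffusion per CLSI M44-A on clinical Candida isolates collected in Turin, Italy; 1,024 isolates tested in total. Each isolate was classed as susceptible (S), susceptible-dose dependent (SDD) or resistant (R), and the percentage of isolates per species in each category was reported.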

[2] = Antifungal activity against Candida membranifaciens assessed as percent susceptible isolates at 25 ug/disc by CLSI M44-A disk diffusion method; assay type: functional
Summary of the method: (§2)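 Clinical yeast isolates tested by agar disk diffusion per CLSI M44-A. Zone diameters were converted to MICs by an automated zone-reading system applying species-specific linear regression against reference dilution MICs. Isolates were classed as susceptible, susceptible-dose dependent or resistant using CLSI MIC breakpoints, and reported as number and percent susceptible per species.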

Nakaseomyces glabratus [3] = assay: Antifungal activity against Candida glabrata by reference dilution method; assay type: functional
Candida albicans [4] = assay: Antifungal activity against Candida albicans assessed as percent resistant isolates at 25 ug/disc by CLSI M44-A disk diffusion method; assay type: functional; summary of the method: as §1
Pichia kudriavzevii [5] = assay: Antifungal activity against Candida krusei assessed as percent susceptible isolates at 25 ug/disc by CLSI M44-A disk diffusion method; assay type: functional; summary of the method: as §1
Pichia norvegensis [6] = assay: Antifungal activity against Candida norvegensis by reference dilution method; assay type: functional
Pichia fermentans = assay: Antifungal activity against Candida lambica assessed as percent susceptible isolates at 25 ug/disc by CLSI M44-A disk diffusion method; assay type: functional; summary of the method: as §2
Pichia norvegensis [7] = assay: Antifungal activity against Candida norvegensis assessed as percent resistant isolates at 25 ug/disc by CLSI M44-A disk diffusion method; assay type: functional; summary of the method: as §1
Kluyveromyces marxianus [8] = assay: Antifungal activity against Candida kefyr assessed as percent resistant isolates at 25 ug/disc by CLSI M44-A disk diffusion method; assay type: functional; summary of the method: as §1
Candida tropicalis [9] = assay: Antifungal activity against Candida tropicalis assessed as percent susceptible isolates at 25 ug/disc by CLSI M44-A disk diffusion method; assay type: functional; summary of the method: as §1
Candida parapsilosis [10] = assay: Antifungal activity against Candida parapsilosis by reference dilution method; assay type: functional; conditions: Lodderomyces parapsilosis
Candida parapsilosis [11] = assay: Antifungal activity against Candida parapsilosis assessed as percent susceptible isolates at 25 ug/disc by CLSI M44-A disk diffusion method; assay type: functional; summary of the method: as §1
Candida tropicalis [12] = assay: Antifungal activity against Candida tropicalis assessed as percent resistant isolates at 25 ug/disc by CLSI M44-A disk diffusion method; assay type: functional; summary of the method: as §1
Pichia norvegensis [13] = assay: Antifungal activity against Candida norvegensis assessed as dose dependent percent susceptible isolates at 25 ug/disc by CLSI M44-A disk diffusion method; assay type: functional; summary of the method: as §1
Kluyveromyces marxianus [14] = assay: Antifungal activity against Candida kefyr by reference dilution method; assay type: functional
Cyberlindnera jadinii = assay: Antifungal against Candida utilis assessed as percent susceptible isolates at 25 ug/disc by CLSI M44-A disk diffusion method; assay type: functional; summary of the method: as §2
Candida albicans [15] = assay: Antifungal activity against Candida albicans by reference dilution method; assay type: functional
Pichia kudriavzevii [16] = assay: Antifungal activity against Candida krusei by reference dilution method; assay type: functional
Diutina rugosa = assay: Antifungal activity against Candida rugosa assessed as percent susceptible isolates at 25 ug/disc by CLSI M44-A disk diffusion method; assay type: functional; summary of the method: as §2
Nakaseomyces glabratus [17] = assay: Antifungal activity against Candida glabrata assessed as percent susceptible isolates at 25 ug/disc by CLSI M44-A disk diffusion method; assay type: functional; summary of the method: as §1
Candida tropicalis [18] = assay: Antifungal activity against Candida tropicalis by reference dilution method; assay type: functional
[Candida] intermedia = Antifungal activity against Candida intermedia assessed as percent susceptible isolates at 25 ug/disc by CLSI M44-A disk diffusion method; assay type: functional, Sungouiella intermedia; summary of the method: as §2
Nakaseomyces glabratus [19] = assay: Antifungal activity against Candida glabrata assessed as dose dependent percent susceptible isolates at 25 ug/disc by CLSI M44-A disk diffusion method; assay type: functional; summary of the method: as §1
Pichia kudriavzevii [20] = assay: Antifungal activity against Candida krusei assessed as dose dependent percent susceptible isolates at 25 ug/disc by CLSI M44-A disk diffusion method; assay type: functional; summary of the method: as §1
[21] = Antifungal activity against Candida humicola assessed as percent susceptible isolates at 25 ug/disc by CLSI M44-A disk diffusion method; assay type: functional; summary of the method: as §2
Candida = assay: Antifungal activity against Candida sp. by reference dilution method; assay type: functional
[22] = Antifungal activity against Candida holmii assessed as percent susceptible isolates at 25 ug/disc by CLSI M44-A disk diffusion method; assay type: functional; conditions: Kazachstania exigua; summary of the method: as §2
Pichia kudriavzevii [23] = assay: Antifungal activity against Candida krusei assessed as percent resistant isolates at 25 ug/disc by CLSI M44-A disk diffusion method; assay type: functional; summary of the method: as §1
Candida albicans [24] = assay: Antifungal activity against Candida albicans assessed as dose dependent percent susceptible isolates at 25 ug/disc by CLSI M44-A disk diffusion method; assay type: functional; summary of the method: as §1
Candida parapsilosis [25] = assay: Antifungal activity against Candida parapsilosis assessed as dose dependent percent susceptible isolates at 25 ug/disc by CLSI M44-A disk diffusion method; assay type: functional; summary of the method: as §1
Clavispora lusitaniae = assay: Antifungal activity against Candida lusitaniae assessed as percent susceptible isolates at 25 ug/disc by CLSI M44-A disk diffusion method; assay type: functional; summary of the method: as §2
Nakaseomyces glabratus [26] = assay: Antifungal activity against Candida glabrata assessed as percent resistant isolates at 25 ug/disc by CLSI M44-A disk diffusion method; assay type: functional; summary of the method: as §1
Candida tropicalis [27] = assay: Antifungal activity against Candida tropicalis assessed as dose dependent percent susceptible isolates at 25 ug/disc by CLSI M44-A disk diffusion method; assay type: functional; summary of the method: as §1
Candida albicans [28] = assay: Antifungal activity against Candida albicans assessed as percent susceptible isolates at 25 ug/disc by CLSI M44-A disk diffusion method; assay type: functional; summary of the method: as §1

Molecule OC(Cn1cncn1)(Cn1cncn1)c1ccc(F)cc1F [FLUCONAZOLE] has an Activity (Kluyveromyces marxianus [1]) of 96%, an Activity [2] of 92.9% and an MIC50 (Nakaseomyces glabratus [3]) of 4 µg/mL (≈ 13.1 µM). The MIC90 (Nakaseomyces glabratus [3]) was 64 µg/mL (≈ 209 µM), the Activity (Candida albicans [4]) was 1% and the Activity (Pichia kudriavzevii [5]) was 11%. The MIC50 (Pichia norvegensis [6]) was 128 µg/mL (≈ 418 µM), the MIC90 (Pichia norvegensis [6]) was 256 µg/mL (≈ 836 µM) and the Activity (Pichia fermentans) was 92.9%. The Activity (Pichia norvegensis [7]) was 79%, the Activity (Kluyveromyces marxianus [8]) was 4% and the Activity (Candida tropicalis [9]) was 92%. For the same molecule, the MIC50 (Candida parapsilosis [10]) was 0.5 µg/mL (≈ 1.63 µM), the MIC90 (Candida parapsilosis [10]) was 4 µg/mL (≈ 13.1 µM) and the Activity (Candida parapsilosis [11]) was 96%. The Activity (Candida tropicalis [12]) was 5%, the Activity (Pichia norvegensis [13]) was 21% and the MIC50 (Kluyveromyces marxianus [14]) was 0.25 µg/mL (≈ 0.816 µM). For the same molecule, the MIC90 (Kluyveromyces marxianus [14]) was 0.25 µg/mL (≈ 0.816 µM), the Activity (Cyberlindnera jadinii) was 92.9% and the MIC50 (Candida albicans [15]) was 0.5 µg/mL (≈ 1.63 µM). It also gave an MIC90 (Candida albicans [15]) of 4 µg/mL (≈ 13.1 µM), an MIC50 (Pichia kudriavzevii [16]) of 128 µg/mL (≈ 418 µM) and an MIC90 (Pichia kudriavzevii [16]) of 256 µg/mL (≈ 836 µM). The Activity (Diutina rugosa) was 92.9%, the Activity (Nakaseomyces glabratus [17]) was 82% and the MIC50 (Candida tropicalis [18]) was 2 µg/mL (≈ 6.53 µM). The MIC90 (Candida tropicalis [18]) was 16 µg/mL (≈ 52.2 µM), the Activity ([Candida] intermedia) was 92.9% and the Activity (Nakaseomyces glabratus [19]) was 9%. It also gave an Activity (Pichia kudriavzevii [20]) of 21%, an Activity [21] of 92.9% and an MIC50 (Candida) of 2 µg/mL (≈ 6.53 µM). The MIC90 (Candida) was 128 µg/mL (≈ 418 µM), the Activity [22] was 92.9% and the Activity (Pichia kudriavzevii [23]) was 68%. It also gave an Activity (Candida albicans [24]) of 1%, an Activity (Candida parapsilosis [25]) of 4% and an Activity (Clavispora lusitaniae) of 92.9%. It also gave an Activity (Nakaseomyces glabratus [26]) of 9%, an Activity (Candida tropicalis [27]) of 3% and an Activity (Candida albicans [28]) of 98%.
